In ChEMBL document CHEMBL4689842, “EUbOPEN Chemogenomics Library wave 1” (2021):

What was measured:
HEK-293T = assay: Multiplex assay against HEK293T; assay type: toxicity, cell-based; details: human;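 for Population Tubulin-Different-Phenotype (%): share of the cells with healthy nuclei that show this phenotype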
Procedure, shortened: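 Tubulin, mitochondrial-mass and membrane-permeability phenotypes are per cents of healthy-nucleus cells. Cells were gated by CellPathfinder machine learning into Hoechst high-intensity objects or normal cells, normal cells into healthy, pyknosed or fragmented nuclei, and pyknosed cells into mitotic or apoptotic. Before that, live cells stained at seeding with Hoechst33342, BioTracker Green Microtubule Cytoskeleton Dye, MitoTracker Red and Annexin V Alexa Fluor 680 were imaged on a CQ1 microscope at 37°C and 5% CO2 after compound addition.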

Fibroblast = assay: Incucyte cell viability with human fibroblast; assay type: toxicity, cell-based; details: 10 µM, compound concentration 10 uM; note: filed as whole numbers so only -1 and 0 and 1 occur
[1] = 12 h, 1 µM, compound concentration 1 uM, replicate 1
[2] = 12 h, 1 µM, compound concentration 1 uM, replicate 2
[3] = 12 h, 10 µM, compound concentration 10 uM, replicate 1
[4] = 12 h, 10 µM, compound concentration 10 uM, replicate 2
[5] = 24 h, 1 µM, compound concentration 1 uM, replicate 1
[6] = 24 h, 1 µM, compound concentration 1 uM, replicate 2
[7] = 24 h, 10 µM, compound concentration 10 uM, replicate 1
[8] = 24 h, 10 µM, compound concentration 10 uM, replicate 2
[9] = 48 h, 1 µM, compound concentration 1 uM, replicate 1
[10] = 48 h, 1 µM, compound concentration 1 uM, replicate 2
[11] = 48 h, 10 µM, compound concentration 10 uM, replicate 1
[12] = 48 h, 10 µM, compound concentration 10 uM, replicate 2

CCc1cc2c(cc1CC)CC(NC[C@H](O)c1ccc(O)c3[nH]c(=O)ccc13)C2 [INDACATEROL]
Population Apoptotic (%) (HEK-293T; [1]): 48%
Population Fragmented Nuclei (%) (HEK-293T; [1]): 10%
Population Healthy Nuclei (%) (HEK-293T; [1]): 47%
Population Hoechst High Intensity Objects (%) (HEK-293T; [1]): 16%
Population Membrane Permeable-Phenotype (%) (HEK-293T; [1]): 4%
Population Mitochondria Different-Phenotype (%) (HEK-293T; [1]): 74%
Population Mitotic Cells (%) (HEK-293T; [1]): 51%
Population Normal (%) (HEK-293T; [1]): 83%
Population Pyknosed Nuclei (%) (HEK-293T; [1]): 42%
Population Tubulin-Different-Phenotype (%) (HEK-293T; [1]): 53%
Total Cell Count (HEK-293T; [1]): 240
Population Apoptotic (%) (HEK-293T; [2]): 6%
Population Fragmented Nuclei (%) (HEK-293T; [2]): 8%
Population Healthy Nuclei (%) (HEK-293T; [2]): 36%
Population Hoechst High Intensity Objects (%) (HEK-293T; [2]): 3%
Population Membrane Permeable-Phenotype (%) (HEK-293T; [2]): 10%
Population Mitochondria Different-Phenotype (%) (HEK-293T; [2]): 50%
Population Mitotic Cells (%) (HEK-293T; [2]): 93%
Population Normal (%) (HEK-293T; [2]): 96%
Population Pyknosed Nuclei (%) (HEK-293T; [2]): 55%
Population Tubulin-Different-Phenotype (%) (HEK-293T; [2]): 51%
Total Cell Count (HEK-293T; [2]): 228
Population Apoptotic (%) (HEK-293T; [3]): 93%
Population Fragmented Nuclei (%) (HEK-293T; [3]): 19%
Population Healthy Nuclei (%) (HEK-293T; [3]): 12%
Population Hoechst High Intensity Objects (%) (HEK-293T; [3]): 30%
Population Membrane Permeable-Phenotype (%) (HEK-293T; [3]): 0%
Population Mitochondria Different-Phenotype (%) (HEK-293T; [3]): 61%
Population Mitotic Cells (%) (HEK-293T; [3]): 6%
Population Normal (%) (HEK-293T; [3]): 69%
Population Pyknosed Nuclei (%) (HEK-293T; [3]): 67%
Population Tubulin-Different-Phenotype (%) (HEK-293T; [3]): 61%
Total Cell Count (HEK-293T; [3]): 204
Population Apoptotic (%) (HEK-293T; [4]): 82%
Population Fragmented Nuclei (%) (HEK-293T; [4]): 8%
Population Healthy Nuclei (%) (HEK-293T; [4]): 17%
Population Hoechst High Intensity Objects (%) (HEK-293T; [4]): 12%
Population Membrane Permeable-Phenotype (%) (HEK-293T; [4]): 3%
Population Mitochondria Different-Phenotype (%) (HEK-293T; [4]): 90%
Population Mitotic Cells (%) (HEK-293T; [4]): 17%
Population Normal (%) (HEK-293T; [4]): 87%
Population Pyknosed Nuclei (%) (HEK-293T; [4]): 74%
Population Tubulin-Different-Phenotype (%) (HEK-293T; [4]): 87%
Total Cell Count (HEK-293T; [4]): 215
Population Apoptotic (%) (HEK-293T; [5]): 48%
Population Fragmented Nuclei (%) (HEK-293T; [5]): 10%
Population Healthy Nuclei (%) (HEK-293T; [5]): 57%
Population Hoechst High Intensity Objects (%) (HEK-293T; [5]): 16%
Population Membrane Permeable-Phenotype (%) (HEK-293T; [5]): 4%
Population Mitochondria Different-Phenotype (%) (HEK-293T; [5]): 70%
Population Mitotic Cells (%) (HEK-293T; [5]): 52%
Population Normal (%) (HEK-293T; [5]): 83%
Population Pyknosed Nuclei (%) (HEK-293T; [5]): 32%
Population Tubulin-Different-Phenotype (%) (HEK-293T; [5]): 43%
Total Cell Count (HEK-293T; [5]): 279
Population Apoptotic (%) (HEK-293T; [6]): 22%
Population Fragmented Nuclei (%) (HEK-293T; [6]): 7%
Population Healthy Nuclei (%) (HEK-293T; [6]): 55%
Population Hoechst High Intensity Objects (%) (HEK-293T; [6]): 2%
Population Membrane Permeable-Phenotype (%) (HEK-293T; [6]): 3%
Population Mitochondria Different-Phenotype (%) (HEK-293T; [6]): 42%
Population Mitotic Cells (%) (HEK-293T; [6]): 77%
Population Normal (%) (HEK-293T; [6]): 97%
Population Pyknosed Nuclei (%) (HEK-293T; [6]): 37%
Population Tubulin-Different-Phenotype (%) (HEK-293T; [6]): 55%
Total Cell Count (HEK-293T; [6]): 282
Population Apoptotic (%) (HEK-293T; [7]): 98%
Population Fragmented Nuclei (%) (HEK-293T; [7]): 22%
Population Healthy Nuclei (%) (HEK-293T; [7]): 11%
Population Hoechst High Intensity Objects (%) (HEK-293T; [7]): 33%
Population Membrane Permeable-Phenotype (%) (HEK-293T; [7]): 6%
Population Mitochondria Different-Phenotype (%) (HEK-293T; [7]): 50%
Population Mitotic Cells (%) (HEK-293T; [7]): 1%
Population Normal (%) (HEK-293T; [7]): 66%
Population Pyknosed Nuclei (%) (HEK-293T; [7]): 65%
Population Tubulin-Different-Phenotype (%) (HEK-293T; [7]): 50%
Total Cell Count (HEK-293T; [7]): 213
Population Apoptotic (%) (HEK-293T; [8]): 95%
Population Fragmented Nuclei (%) (HEK-293T; [8]): 5%
Population Healthy Nuclei (%) (HEK-293T; [8]): 20%
Population Hoechst High Intensity Objects (%) (HEK-293T; [8]): 15%
Population Membrane Permeable-Phenotype (%) (HEK-293T; [8]): 2%
Population Mitochondria Different-Phenotype (%) (HEK-293T; [8]): 97%
Population Mitotic Cells (%) (HEK-293T; [8]): 4%
Population Normal (%) (HEK-293T; [8]): 84%
Population Pyknosed Nuclei (%) (HEK-293T; [8]): 74%
Population Tubulin-Different-Phenotype (%) (HEK-293T; [8]): 89%
Total Cell Count (HEK-293T; [8]): 219
Population Apoptotic (%) (HEK-293T; [9]): 43%
Population Fragmented Nuclei (%) (HEK-293T; [9]): 12%
Population Healthy Nuclei (%) (HEK-293T; [9]): 72%
Population Hoechst High Intensity Objects (%) (HEK-293T; [9]): 9%
Population Membrane Permeable-Phenotype (%) (HEK-293T; [9]): 0%
Population Mitochondria Different-Phenotype (%) (HEK-293T; [9]): 45%
Population Mitotic Cells (%) (HEK-293T; [9]): 56%
Population Normal (%) (HEK-293T; [9]): 90%
Population Pyknosed Nuclei (%) (HEK-293T; [9]): 14%
Population Tubulin-Different-Phenotype (%) (HEK-293T; [9]): 33%
Total Cell Count (HEK-293T; [9]): 393
Population Apoptotic (%) (HEK-293T; [10]): 22%
Population Fragmented Nuclei (%) (HEK-293T; [10]): 7%
Population Healthy Nuclei (%) (HEK-293T; [10]): 73%
Population Hoechst High Intensity Objects (%) (HEK-293T; [10]): 7%
Population Membrane Permeable-Phenotype (%) (HEK-293T; [10]): 5%
Population Mitochondria Different-Phenotype (%) (HEK-293T; [10]): 17%
Population Mitotic Cells (%) (HEK-293T; [10]): 77%
Population Normal (%) (HEK-293T; [10]): 92%
Population Pyknosed Nuclei (%) (HEK-293T; [10]): 18%
Population Tubulin-Different-Phenotype (%) (HEK-293T; [10]): 49%
Total Cell Count (HEK-293T; [10]): 448
Population Apoptotic (%) (HEK-293T; [11]): 91%
Population Fragmented Nuclei (%) (HEK-293T; [11]): 29%
Population Healthy Nuclei (%) (HEK-293T; [11]): 2%
Population Hoechst High Intensity Objects (%) (HEK-293T; [11]): 35%
Population Membrane Permeable-Phenotype (%) (HEK-293T; [11]): 25%
Population Mitochondria Different-Phenotype (%) (HEK-293T; [11]): 25%
Population Mitotic Cells (%) (HEK-293T; [11]): 8%
Population Normal (%) (HEK-293T; [11]): 64%
Population Pyknosed Nuclei (%) (HEK-293T; [11]): 67%
Population Tubulin-Different-Phenotype (%) (HEK-293T; [11]): 0%
Total Cell Count (HEK-293T; [11]): 209
Population Apoptotic (%) (HEK-293T; [12]): 98%
Population Fragmented Nuclei (%) (HEK-293T; [12]): 9%
Population Healthy Nuclei (%) (HEK-293T; [12]): 17%
Population Hoechst High Intensity Objects (%) (HEK-293T; [12]): 17%
Population Membrane Permeable-Phenotype (%) (HEK-293T; [12]): 6%
Population Mitochondria Different-Phenotype (%) (HEK-293T; [12]): 96%
Population Mitotic Cells (%) (HEK-293T; [12]): 1%
Population Normal (%) (HEK-293T; [12]): 82%
Population Pyknosed Nuclei (%) (HEK-293T; [12]): 73%
Population Tubulin-Different-Phenotype (%) (HEK-293T; [12]): 96%
Total Cell Count (HEK-293T; [12]): 214
Growth Rate (Fibroblast; 0 h, replicate number 1, timepoint 0 hours): 1
Growth Rate (Fibroblast; 6 h, replicate number 2, timepoint 6 hours): 0
Growth Rate (Fibroblast; 12 h, replicate number 1, timepoint 12 hours): 0
Growth Rate (Fibroblast; 18 h, replicate number 1, timepoint 18 hours): 0
Growth Rate (Fibroblast; 24 h, replicate number 1, timepoint 24 hours): 0
